Data: ChEMBL document CHEMBL2163314, “Potent aminocyclitol glucocerebrosidase inhibitors are subnanomolar pharmacological chaperones for treating gaucher disease” (J Med Chem, 2012)
Calls of active or inactive are those of the source. No cut-off for these calls is given here.

How the values were obtained:
[1] = molecular target: T1, Lysosomal acid glucosylceramidase (Homo sapiens) (UniProt P04062); conditions: 50 uM
T1 sequence (whole entry): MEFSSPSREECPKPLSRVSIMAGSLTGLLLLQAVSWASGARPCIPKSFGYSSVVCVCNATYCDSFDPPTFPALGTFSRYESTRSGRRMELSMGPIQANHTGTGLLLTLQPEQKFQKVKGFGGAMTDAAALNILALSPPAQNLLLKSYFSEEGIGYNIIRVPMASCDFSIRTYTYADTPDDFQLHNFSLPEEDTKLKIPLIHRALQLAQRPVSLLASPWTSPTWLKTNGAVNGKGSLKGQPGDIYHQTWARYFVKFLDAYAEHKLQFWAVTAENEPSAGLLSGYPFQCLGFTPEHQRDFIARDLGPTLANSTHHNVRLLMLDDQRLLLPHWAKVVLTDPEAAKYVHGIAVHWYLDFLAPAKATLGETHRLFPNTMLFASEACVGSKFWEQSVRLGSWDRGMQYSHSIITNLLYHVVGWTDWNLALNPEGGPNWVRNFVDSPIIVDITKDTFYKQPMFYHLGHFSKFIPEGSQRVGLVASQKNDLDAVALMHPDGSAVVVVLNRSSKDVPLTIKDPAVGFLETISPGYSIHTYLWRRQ

[2] = molecular target: T2, Beta-galactosidase (Bos taurus) (UniProt Q58D55); experiment: Inhibition of bovine liver beta-galactosidase at 100 uM
T2 sequence (whole entry): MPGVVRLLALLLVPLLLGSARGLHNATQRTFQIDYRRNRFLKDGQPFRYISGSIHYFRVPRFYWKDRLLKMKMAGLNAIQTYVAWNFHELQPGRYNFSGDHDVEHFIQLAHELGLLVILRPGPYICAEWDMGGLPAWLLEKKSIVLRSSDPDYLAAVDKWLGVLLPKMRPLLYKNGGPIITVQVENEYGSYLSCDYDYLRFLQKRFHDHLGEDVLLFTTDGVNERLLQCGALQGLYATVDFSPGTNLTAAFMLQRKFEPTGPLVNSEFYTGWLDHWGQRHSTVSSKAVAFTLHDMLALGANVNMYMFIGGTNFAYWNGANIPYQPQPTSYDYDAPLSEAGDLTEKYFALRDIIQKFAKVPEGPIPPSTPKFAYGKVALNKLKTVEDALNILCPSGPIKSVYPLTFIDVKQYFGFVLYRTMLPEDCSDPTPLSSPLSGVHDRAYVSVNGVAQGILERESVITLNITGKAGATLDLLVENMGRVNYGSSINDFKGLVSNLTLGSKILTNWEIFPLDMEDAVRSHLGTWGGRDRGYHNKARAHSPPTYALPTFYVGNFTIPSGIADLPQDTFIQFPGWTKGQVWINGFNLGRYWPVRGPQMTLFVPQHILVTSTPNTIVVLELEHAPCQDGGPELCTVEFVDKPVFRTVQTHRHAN

[3] = molecular target: T3, Ceramide glucosyltransferase (Mus musculus) (UniProt O88693); experiment: Inhibition of GCS activity in mouse tissue homogenate at 250 uM
T3 sequence (whole entry): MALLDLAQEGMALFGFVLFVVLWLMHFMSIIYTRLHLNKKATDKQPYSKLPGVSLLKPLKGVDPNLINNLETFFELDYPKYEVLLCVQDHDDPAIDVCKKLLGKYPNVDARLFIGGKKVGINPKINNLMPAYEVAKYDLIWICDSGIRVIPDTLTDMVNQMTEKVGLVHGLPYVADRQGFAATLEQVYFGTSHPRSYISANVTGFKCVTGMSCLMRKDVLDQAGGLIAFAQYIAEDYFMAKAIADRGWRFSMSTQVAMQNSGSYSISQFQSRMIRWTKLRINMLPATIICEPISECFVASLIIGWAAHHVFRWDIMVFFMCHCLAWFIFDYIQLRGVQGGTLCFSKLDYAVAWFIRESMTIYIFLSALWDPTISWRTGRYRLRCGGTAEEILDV

[4] = Cytotoxicity against human fibroblasts at 50 uM; type: cell-based; conditions: fibroblast
[5] = Cytotoxicity against human fibroblasts at 5 uM; type: cell-based; conditions: fibroblast
[6] = molecular target: T3, Ceramide glucosyltransferase (Mus musculus); experiment: Inhibition of GCS activity in mouse tissue homogenate at 50 uM
[7] = molecular target: T4, Beta-galactosidase (Homo sapiens) (UniProt P16278); experiment: Inhibition of lysosomal beta-galactosidase in human fibroblast at 5 uM after 24 hrs
T4 sequence (whole entry): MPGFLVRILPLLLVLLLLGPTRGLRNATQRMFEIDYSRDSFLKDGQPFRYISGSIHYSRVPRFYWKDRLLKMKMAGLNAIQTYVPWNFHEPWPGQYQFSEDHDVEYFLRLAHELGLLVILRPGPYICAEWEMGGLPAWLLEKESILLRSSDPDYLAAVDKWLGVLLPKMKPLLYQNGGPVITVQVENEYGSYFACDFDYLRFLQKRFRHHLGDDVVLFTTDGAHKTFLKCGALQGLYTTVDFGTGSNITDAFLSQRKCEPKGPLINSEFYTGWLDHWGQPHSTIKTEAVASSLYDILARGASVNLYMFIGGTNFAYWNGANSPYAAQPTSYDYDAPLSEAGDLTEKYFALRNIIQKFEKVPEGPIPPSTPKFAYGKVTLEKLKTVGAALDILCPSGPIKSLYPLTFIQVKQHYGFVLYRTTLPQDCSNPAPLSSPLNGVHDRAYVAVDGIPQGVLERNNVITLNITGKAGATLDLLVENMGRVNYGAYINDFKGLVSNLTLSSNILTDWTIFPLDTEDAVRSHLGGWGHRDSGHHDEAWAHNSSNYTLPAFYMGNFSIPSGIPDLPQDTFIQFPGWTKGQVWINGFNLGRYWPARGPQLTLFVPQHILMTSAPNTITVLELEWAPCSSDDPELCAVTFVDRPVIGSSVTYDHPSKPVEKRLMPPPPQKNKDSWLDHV

[8] = Agonist activity at glucosylceramidase […] mutant in lymphoblast obtained from Gaucher disease patient using 4-methylumbelliferyl-beta-D-glucopyranoside as substrate preincubated at 100 nM for 3 days measured 2 hrs post substrate addition by fluorescence assay relative to untreated control; type: functional, Homo sapiens
Procedure, shortened: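 Homozygous L444P GD type 2 patient-derived lymphoblasts (GM08752) in RPMI-1640 with 15% FBS, seeded at 2 × 10^5 cells/well and exposed to compound for 3 days. Cells were washed with PBS and sonicated in water. Homogenate was assayed with 6 mM 4-methylumbelliferyl-β-D-glucopyranoside in 0.1 M citrate phosphate, pH 5.2, with 0.25% taurocholate and 0.1% Triton X-100, for 2 h at 37 °C. Fluorescence read at 355/460 nm, normalized to untreated cells, triplicate.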

Compound | inhibition [1] | inhibition [2] | inhibition [3] | Activity [4] | Activity [5] | inhibition [6] | inhibition [7] | fold change (FC) [8]
CCCCCCCCCN[C@H]1[C@H](O)[C@@H](O)[C@H](O)[C@@H](O)[C@@H]1OC.Cl | 23% |  |  |  |  |  |  | 
CCCCCCCCCN[C@@H]1[C@H](O)[C@@H](O)[C@H](O)[C@@H](O)[C@@H]1O | 23% | 74% |  |  |  |  |  | 
CCCCCCCCCN[C@H]1[C@H](O)[C@@H](O)[C@H](O)[C@@H](O)[C@@H]1O | 23% |  |  |  |  |  |  | 
CCCCCCCCCN[C@H]1[C@H](O)[C@@H](O)[C@H](O)[C@@H](O)[C@@H]1OCCCCCCCCC.Cl |  |  | 56% | Toxic | Non-toxic | inactive | < 16% | 
CCCCCCCCCN[C@@H]1[C@H](O)[C@H](O)[C@@H](O)[C@H](O)[C@H]1O.Cl |  |  |  |  |  |  |  | 1.2
CCCCCCCCCO[C@H]1[C@@H](N)[C@H](O)[C@@H](O)[C@H](O)[C@H]1O.Cl |  | 74% |  |  |  |  |  | 1.3
CCCCCCCCCN[C@H]1[C@H](O)[C@@H](O)[C@H](O)[C@@H](O)[C@H]1OCCCCCCCCC.Cl |  | 74% | 56% | Toxic | Non-toxic | inactive | inactive | 
CCCCCCCCCN(CCCCCCCCC)[C@@H]1[C@H](O)[C@H](O)[C@@H](O)[C@H](O)[C@H]1O.Cl |  |  | 56% | Toxic | Non-toxic | inactive | < 16% | 
